Experimental data from ChEMBL document CHEMBL1157292, “(+)-agelasine D: improved synthesis and evaluation of antibacterial and cytotoxic activities” (J Nat Prod, 2006).
pIC50: −log10 of the molar value. ≈ marks a conversion by molar mass, not a printed value. Calls of active or inactive are those of the source. The rule behind the calls is not given here.

Assays:
[1] = tested on: L1210; test: Cytotoxicity against mouse L1210 cells; format: functional, cell-based
[2] = tested on: Mycobacterium tuberculosis; test: Antibacterial activity against Mycobacterium tuberculosis by standard broth microdilution technique; format: functional
[3] = tested on: Bacteroides thetaiotaomicron; test: Antibacterial activity against Bacteroides thetaiotaomicron DSM 2255 by standard broth microdilution technique; format: functional
Outline: (§1)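 Strains kept at -80 °C and grown on blood agar at 35 °C for 24 h before testing. DMSO stocks were serially 2-fold diluted in reduced Wilkins-Chalgren broth to final 0.125–32 μg/mL. Colony suspension was set to 0.5 McFarland and diluted 1:10 (~1.5 × 10⁷ CFU/mL); 10 μL was added per well, in triplicate. Incubated anaerobically at 35 °C for 48 h. MIC was the lowest concentration without visible growth. Tests were repeated at least once.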

[4] = tested on: Bacteroides fragilis; test: Antibacterial activity against Bacteroides fragilis DSM 2151 by standard broth microdilution technique; format: functional; outline: as §1
[5] = Cytotoxicity against human RPMI 8226/s cells after 72 hrs by fluorometric microculture cytotoxicity assay; format: functional, cell-based; details: RPMI8226/S
Outline: (§2)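 FMCA method: compounds dissolved in 10% DMSO were tested at 10 concentrations, 0.15625–80 μM, each in triplicate. Plates included solvent, medium, Triton X-100 and PBS controls. Cells were exposed for 72 h, washed with PBS, and incubated with FDA for 40 min. Fluorescence, proportional to living cells, gave a survival index at each concentration. Values are mean ± SEM of triplicates, fitted by nonlinear regression.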

[6] = Cytotoxicity against human CEM/s cells after 72 hrs by fluorometric microculture cytotoxicity assay; format: functional, cell-based; outline: as §2
[7] = tested on: U-937/GTB; test: Cytotoxicity against human U937 GTB cells at 80 uM after 72 hrs by fluorometric microculture cytotoxicity assay; format: functional, cell-based; outline: as §2
[8] = tested on: ACHN; test: (§3) Cytotoxicity against multidrug-resistant human ACHN cells after 72 hrs by fluorometric microculture cytotoxicity assay; format: functional, cell-based; outline: as §2
[9] = tested on: CEM/s; test: Cytotoxicity against human CEM/s cells at 80 uM after 72 hrs by fluorometric microculture cytotoxicity assay; format: functional, cell-based; outline: as §2
[10] = tested on: ACHN; test: as §3; format: functional, cell-based; outline: as §2; remark: listed apart in the source
[11] = tested on: Escherichia coli; test: Antibacterial activity against Escherichia coli ATCC 25922 by standard broth microdilution technique; format: functional
Outline: (§4)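 Exponential-phase cultures were diluted to a final inoculum of 1 × 10⁶ CFU/mL and mixed 1:1 with serial dilutions made in double-distilled water. Medium was 2% bactopeptone water for S. aureus, E. coli and P. aeruginosa, and brain heart infusion broth for E. faecalis and S. pyogenes. Incubated at 37 °C overnight. MIC was the lowest concentration without visible growth. Gentamycin served as internal control.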

[12] = tested on: U-937/GTB; test: Cytotoxicity against human U937 GTB cells after 72 hrs by fluorometric microculture cytotoxicity assay; format: functional, cell-based; outline: as §2
[13] = species on record: Homo sapiens; test: Cytotoxicity against human RPMI 8226/s cells at 80 uM after 72 hrs by fluorometric microculture cytotoxicity assay; format: functional, cell-based; outline: as §2
[14] = tested on: Staphylococcus aureus; test: Antibacterial activity against Staphylococcus aureus ATCC 25923 by standard broth microdilution technique; format: functional; outline: as §4
[15] = tested on: Streptococcus pyogenes; test: Antibacterial activity against Streptococcus pyogenes ATCC 19615 by standard broth microdilution technique; format: functional; outline: as §4
[16] = tested on: Pseudomonas aeruginosa; test: Antibacterial activity against Pseudomonas aeruginosa ATCC 27853 by standard broth microdilution technique; format: functional; outline: as §4
[17] = tested on: Enterococcus faecalis; test: Antibacterial activity against Enterococcus faecalis by standard broth microdilution technique; format: functional; outline: as §4

Row | Compound | MIC [2] [µg/mL] | MIC [3] [µg/mL] | MIC [4] [µg/mL] | pIC50 [5] | pIC50 [6] | pIC50 [10] | MIC [11] [µg/mL] | pIC50 [12] | MIC [14] [µg/mL] | further results
1 | C/C(=C\Cn1c[n+](C)c2ncnc(N)c21)CC[C@@]1(C)[C@H](C)CC[C@@]2(C)C(COC(=O)c3cc(Br)c[nH]3)=CCC[C@@H]12 | – | – | – | – | – | – | – | – | – | pIC50 [1]: 5.32
2 | CO[C@H]1/C=C/O[C@@]2(C)Oc3c(C)c(O)c4c(O)c(c(/C=N/N5CCN(C)CC5)c(O)c4c3C2=O)NC(=O)/C(C)=C\C=C\[C@H](C)[C@H](O)[C@@H](C)[C@@H](O)[C@@H](C)[C@H](OC(C)=O)[C@@H]1C [RIFAMPIN] | 0.25 (≈ 0.304 µM) | – | – | – | – | – | – | – | – | –
3 | Cc1ncc([N+](=O)[O-])n1CCO [METRONIDAZOLE] | – | 1 (≈ 5.84 µM) | 0.5 (≈ 2.92 µM) | – | – | – | – | – | – | –
4 | COc1cccc2c1C(=O)c1c(O)c3c(c(O)c1C2=O)C[C@@](O)(C(=O)CO)C[C@@H]3O[C@H]1C[C@H](N)[C@H](O)[C@H](C)O1 [DOXORUBICIN] | – | – | – | 6.89 | 6.74 | – | – | – | – | –
5 | C=C1CC[C@H]2C(C)(C)CCC[C@]2(C)[C@H]1CC/C(C)=C/Cn1c[n+](C)c2nc[n-]/c(=N\OC(C)(C)C)c21 | 3.13 (≈ 6.34 µM) | 4 (≈ 8.1 µM) | 4 (≈ 8.1 µM) | < 4.10 | < 4.10 | < 4.10 | 32 (≈ 64.8 µM) | < 4.10 | 6 (≈ 12.2 µM) | Activity [7]: inactive; Activity [8]: inactive; Activity [9]: inactive; Activity [13]: inactive
6 | CC(=O)O[C@H]1C(=O)[C@@]2(C)[C@H]([C@H](OC(=O)c3ccccc3)[C@]3(O)C[C@H](OC(=O)[C@H](O)[C@@H](NC(=O)c4ccccc4)c4ccccc4)C(C)=C1C3(C)C)[C@]1(OC(C)=O)CO[C@@H]1C[C@@H]2O [PACLITAXEL] | – | – | – | 8.15 | 8.15 | – | – | – | – | –
7 | C=C1CC[C@H]2C(C)(C)CCC[C@]2(C)[C@H]1CC/C(C)=C/Cn1c[n+](C)c2ncnc(N)c21.[Cl-] | > 6.25 | 8 | 16 | 5.43 | 5.33 | 4.60 | 8 | 5.25 | 1 | MIC [15]: 2 µg/mL; MIC [16]: 16 µg/mL; MIC [17]: 8 µg/mL
8 | C=C1CC[C@H]2C(C)(C)CCC[C@]2(C)[C@H]1CC/C(C)=C/Cn1c[n+](C)c2nc[n-]/c(=N\OC)c21 | > 6.25 | 4 (≈ 8.86 µM) | 4 (≈ 8.86 µM) | 6.70 | 5.63 | 5.10 | 8 (≈ 17.7 µM) | 5.99 | 2 (≈ 4.43 µM) | MIC [15]: 2 µg/mL (≈ 4.43 µM); MIC [16]: 32 µg/mL (≈ 70.8 µM); MIC [17]: 8 µg/mL (≈ 17.7 µM)
